Test results taken from ChEMBL document CHEMBL3585303, “Progress towards small molecule menin-mixed lineage leukemia (MLL) interaction inhibitors with in vivo utility” (Bioorg Med Chem Lett, 2015).

Key:
[1] = Intrinsic clearance in human liver microsomes; type: ADME; conditions: read-out: CLH
[2] = Half life in rat at 0.2 mg/kg, iv; type: ADME, organism-based; conditions: in vivo
Outline: (§1)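 Rats received a single IV dose of 0.2 mg/kg, given either as a discrete dose or within an IV cassette study. Reported parameters were plasma clearance CLp (mL/min/kg), T1/2, and volume of distribution at steady state Vss (L/kg).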

[3] = Volume of distribution at steady state in rat at 0.2 mg/kg, iv; type: ADME, organism-based; conditions: in vivo, read-out: Vdss; outline: as §1
[4] = Intrinsic clearance in rat liver microsomes; type: ADME; conditions: read-out: CLH
[5] = Unbound fraction in mouse plasma; type: ADME, cell-free
Outline: (§2)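 Plasma protein binding was determined in human, rat or mouse plasma and reported as the fraction unbound (fu).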

[6] = Unbound fraction in human plasma; type: ADME, cell-free; outline: as §2
[7] = Plasma clearance in rat at 0.2 mg/kg, iv; type: ADME, organism-based; outline: as §1
[8] = target: Menin/Histone-lysine N-methyltransferase MLL (Homo sapiens, UniProt O00255); assay: Inhibition of menin-MLL1 interaction (unknown origin) incubated for 1 hr by fluorescein and Texas Red labeled MBM1 based fluorescence polarization assay; type: protein assay
[9] = Unbound fraction in rat plasma; type: ADME, cell-free; outline: as §2
MV4-11 = assay: Growth inhibition of human MV4-11 cells; type: functional
[10] = Drug level in rat hepatic S9 fraction treated with compound 10b assessed as compound formation; type: ADME, tissue-based, Liver

Chain of Menin/Histone-lysine N-methyltransferase MLL (O00255 whole entry): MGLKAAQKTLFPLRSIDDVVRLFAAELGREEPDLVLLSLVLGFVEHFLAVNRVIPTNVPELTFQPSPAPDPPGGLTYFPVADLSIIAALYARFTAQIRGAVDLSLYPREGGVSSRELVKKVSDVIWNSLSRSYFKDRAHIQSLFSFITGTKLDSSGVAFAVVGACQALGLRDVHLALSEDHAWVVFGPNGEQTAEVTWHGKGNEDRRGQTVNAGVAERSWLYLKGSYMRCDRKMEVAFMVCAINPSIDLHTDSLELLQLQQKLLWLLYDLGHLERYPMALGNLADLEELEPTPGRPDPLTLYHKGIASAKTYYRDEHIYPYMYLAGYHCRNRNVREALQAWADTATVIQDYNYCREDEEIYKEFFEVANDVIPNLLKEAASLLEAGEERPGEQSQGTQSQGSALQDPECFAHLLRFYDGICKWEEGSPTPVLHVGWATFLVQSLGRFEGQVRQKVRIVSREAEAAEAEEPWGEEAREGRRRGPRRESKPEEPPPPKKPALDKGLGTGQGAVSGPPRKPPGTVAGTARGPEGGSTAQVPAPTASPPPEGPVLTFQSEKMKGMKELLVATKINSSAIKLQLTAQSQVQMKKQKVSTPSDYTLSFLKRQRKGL
Chain of Menin/Histone-lysine N-methyltransferase MLL (Q03164 1-2718 partner limits assumed): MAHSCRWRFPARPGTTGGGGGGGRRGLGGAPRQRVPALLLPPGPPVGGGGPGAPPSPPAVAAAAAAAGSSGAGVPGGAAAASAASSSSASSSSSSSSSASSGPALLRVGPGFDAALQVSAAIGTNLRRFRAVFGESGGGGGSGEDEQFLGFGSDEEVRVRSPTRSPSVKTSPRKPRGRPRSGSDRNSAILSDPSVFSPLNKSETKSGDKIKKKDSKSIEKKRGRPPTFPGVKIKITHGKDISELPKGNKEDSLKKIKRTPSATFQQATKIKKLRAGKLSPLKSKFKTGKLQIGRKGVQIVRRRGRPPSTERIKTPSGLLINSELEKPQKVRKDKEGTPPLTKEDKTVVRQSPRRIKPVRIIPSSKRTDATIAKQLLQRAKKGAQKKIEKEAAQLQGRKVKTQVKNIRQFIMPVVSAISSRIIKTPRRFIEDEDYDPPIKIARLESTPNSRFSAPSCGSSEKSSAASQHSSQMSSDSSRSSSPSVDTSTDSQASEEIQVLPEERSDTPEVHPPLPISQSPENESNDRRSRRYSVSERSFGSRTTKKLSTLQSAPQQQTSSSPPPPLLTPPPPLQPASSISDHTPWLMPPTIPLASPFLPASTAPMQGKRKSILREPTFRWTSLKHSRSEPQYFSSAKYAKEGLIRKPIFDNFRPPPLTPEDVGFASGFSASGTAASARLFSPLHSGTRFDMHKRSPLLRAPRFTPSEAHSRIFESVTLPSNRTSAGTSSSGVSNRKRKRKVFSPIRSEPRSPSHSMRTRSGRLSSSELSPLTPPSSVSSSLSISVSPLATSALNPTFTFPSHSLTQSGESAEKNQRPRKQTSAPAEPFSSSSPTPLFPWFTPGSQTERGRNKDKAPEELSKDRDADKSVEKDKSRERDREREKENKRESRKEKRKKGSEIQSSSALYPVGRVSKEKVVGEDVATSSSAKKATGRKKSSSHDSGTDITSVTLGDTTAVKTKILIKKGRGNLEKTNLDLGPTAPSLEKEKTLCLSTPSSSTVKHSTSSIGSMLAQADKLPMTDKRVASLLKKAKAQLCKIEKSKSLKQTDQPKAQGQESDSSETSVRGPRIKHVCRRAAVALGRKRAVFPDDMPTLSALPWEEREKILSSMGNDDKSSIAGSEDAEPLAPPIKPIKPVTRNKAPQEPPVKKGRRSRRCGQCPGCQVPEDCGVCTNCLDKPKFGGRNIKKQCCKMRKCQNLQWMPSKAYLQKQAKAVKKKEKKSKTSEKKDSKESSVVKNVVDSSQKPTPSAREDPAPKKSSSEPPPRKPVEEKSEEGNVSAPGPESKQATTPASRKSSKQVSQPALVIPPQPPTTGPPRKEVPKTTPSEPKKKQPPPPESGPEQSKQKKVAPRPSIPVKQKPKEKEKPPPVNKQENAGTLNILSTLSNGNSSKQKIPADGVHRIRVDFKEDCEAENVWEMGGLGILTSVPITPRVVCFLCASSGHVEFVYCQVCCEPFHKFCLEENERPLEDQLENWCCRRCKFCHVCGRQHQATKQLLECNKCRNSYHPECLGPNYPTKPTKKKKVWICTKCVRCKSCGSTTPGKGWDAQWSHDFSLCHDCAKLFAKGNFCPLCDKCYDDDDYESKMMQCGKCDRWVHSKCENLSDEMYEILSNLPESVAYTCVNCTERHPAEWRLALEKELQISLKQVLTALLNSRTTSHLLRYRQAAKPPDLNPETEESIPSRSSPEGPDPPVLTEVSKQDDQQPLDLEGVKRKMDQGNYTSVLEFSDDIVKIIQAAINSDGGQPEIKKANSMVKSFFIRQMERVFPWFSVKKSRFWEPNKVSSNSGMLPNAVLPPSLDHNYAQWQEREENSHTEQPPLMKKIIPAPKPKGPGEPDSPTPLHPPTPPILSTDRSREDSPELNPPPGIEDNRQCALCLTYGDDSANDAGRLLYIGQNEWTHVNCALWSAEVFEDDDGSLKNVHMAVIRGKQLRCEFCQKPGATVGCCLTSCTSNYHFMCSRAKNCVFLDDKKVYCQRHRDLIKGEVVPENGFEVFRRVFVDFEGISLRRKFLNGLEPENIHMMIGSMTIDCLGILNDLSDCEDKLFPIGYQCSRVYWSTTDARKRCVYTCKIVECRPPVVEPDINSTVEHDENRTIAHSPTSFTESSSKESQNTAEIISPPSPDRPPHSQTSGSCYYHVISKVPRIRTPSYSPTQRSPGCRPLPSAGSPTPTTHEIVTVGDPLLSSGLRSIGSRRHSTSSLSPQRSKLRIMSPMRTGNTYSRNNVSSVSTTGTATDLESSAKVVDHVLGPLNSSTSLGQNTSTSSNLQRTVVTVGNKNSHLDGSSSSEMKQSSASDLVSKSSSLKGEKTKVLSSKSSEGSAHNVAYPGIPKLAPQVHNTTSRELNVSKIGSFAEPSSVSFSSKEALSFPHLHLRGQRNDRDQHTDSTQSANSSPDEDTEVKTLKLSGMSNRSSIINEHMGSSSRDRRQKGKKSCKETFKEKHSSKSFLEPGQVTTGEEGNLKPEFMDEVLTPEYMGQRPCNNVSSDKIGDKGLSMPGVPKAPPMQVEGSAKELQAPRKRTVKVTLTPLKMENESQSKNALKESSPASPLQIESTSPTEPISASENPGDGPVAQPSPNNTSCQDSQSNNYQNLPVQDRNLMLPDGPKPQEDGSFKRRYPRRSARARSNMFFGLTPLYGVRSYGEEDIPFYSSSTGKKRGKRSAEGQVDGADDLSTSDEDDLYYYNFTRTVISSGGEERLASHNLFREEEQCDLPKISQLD
Chain of Menin/Histone-lysine N-methyltransferase MLL (Q03164 2719-3969 partner limits assumed): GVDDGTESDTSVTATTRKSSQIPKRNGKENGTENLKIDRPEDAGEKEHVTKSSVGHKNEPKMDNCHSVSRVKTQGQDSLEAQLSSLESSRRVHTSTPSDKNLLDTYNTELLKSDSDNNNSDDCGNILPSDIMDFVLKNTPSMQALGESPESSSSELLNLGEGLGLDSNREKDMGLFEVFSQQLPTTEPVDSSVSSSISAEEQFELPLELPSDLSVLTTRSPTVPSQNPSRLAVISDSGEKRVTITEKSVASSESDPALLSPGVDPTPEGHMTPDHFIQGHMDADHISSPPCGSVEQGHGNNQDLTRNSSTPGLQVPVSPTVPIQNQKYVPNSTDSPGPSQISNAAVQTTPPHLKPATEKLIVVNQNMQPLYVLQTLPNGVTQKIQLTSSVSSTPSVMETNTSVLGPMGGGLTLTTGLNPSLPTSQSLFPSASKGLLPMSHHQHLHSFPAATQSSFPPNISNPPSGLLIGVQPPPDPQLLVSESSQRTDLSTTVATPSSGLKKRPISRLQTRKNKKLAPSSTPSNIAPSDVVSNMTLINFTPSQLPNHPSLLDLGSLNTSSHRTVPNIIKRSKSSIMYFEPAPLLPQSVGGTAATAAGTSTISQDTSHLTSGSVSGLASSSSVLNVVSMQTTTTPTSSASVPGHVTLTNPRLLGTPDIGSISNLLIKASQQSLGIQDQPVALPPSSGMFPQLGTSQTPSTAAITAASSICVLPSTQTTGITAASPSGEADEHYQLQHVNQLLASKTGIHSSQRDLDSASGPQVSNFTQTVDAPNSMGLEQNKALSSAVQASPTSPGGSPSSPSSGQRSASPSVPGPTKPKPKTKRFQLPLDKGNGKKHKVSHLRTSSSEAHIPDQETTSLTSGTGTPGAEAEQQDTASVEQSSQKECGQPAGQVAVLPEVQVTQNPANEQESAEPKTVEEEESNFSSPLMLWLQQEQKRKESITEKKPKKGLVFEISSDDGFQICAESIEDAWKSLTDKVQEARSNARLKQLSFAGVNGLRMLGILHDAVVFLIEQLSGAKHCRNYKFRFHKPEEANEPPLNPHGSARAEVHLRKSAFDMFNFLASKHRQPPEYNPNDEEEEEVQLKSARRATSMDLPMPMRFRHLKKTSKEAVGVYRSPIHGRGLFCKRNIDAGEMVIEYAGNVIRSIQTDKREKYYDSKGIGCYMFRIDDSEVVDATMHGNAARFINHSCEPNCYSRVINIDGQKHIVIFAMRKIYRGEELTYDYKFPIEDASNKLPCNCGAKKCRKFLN

Row | CLint scaled [1] | half-life [2] | Vd [3] | CLint scaled [4] | fraction unbound [5] | fraction unbound [6] | clearance [7] | IC50 [8] | fraction unbound [9] | GI50 (MV4-11) | Drug metabolism [10] | Compound
1 | 124 mL/min/kg | 1.6 h | 2.9 L/kg | 919 mL/min/kg | 0.013 | 0.004 | 40 mL/min/kg |  |  |  |  | N#Cc1ccc(OCCCN2CCC(C(O)(c3ccccc3)C3CCCC3)CC2)cc1 (stereo unspecified)
2 |  |  |  |  |  |  |  |  |  |  | metabolite_detected | O[C@](c1cccc(F)c1)(c1ccccn1)C1CCNCC1

More lines, now with the values behind:

Row | Compound | CLint scaled [1] | half-life [2] | Vd [3] | CLint scaled [4] | fraction unbound [5] | fraction unbound [6] | clearance [7] | IC50 [8] | fraction unbound [9] | GI50 (MV4-11) | Drug metabolism [10]
3 | N#Cc1ccc(OCCCN2CCC(C(O)(c3nccs3)C3CCCC3)CC2)cc1 (stereo unspecified) | 77.4 mL/min/kg |  |  | 558 mL/min/kg | 0.192 | 0.117 |  |  |  |  | 
4 | N#Cc1ccc(OCCCN2CCC(C(O)(c3cccc(F)c3)c3nccs3)CC2)cc1 (stereo unspecified) | 69 mL/min/kg | 2.8 h | 7.2 L/kg | 273 mL/min/kg |  | 0.04 | 32 mL/min/kg | 0.46 µM | 0.108 |  | 
5 | NS(=O)(=O)c1ccc(OCCCN2CCC(C(O)(c3cccc(F)c3)c3nccs3)CC2)cc1 (stereo unspecified) | 50 mL/min/kg | 1.4 h | 4.4 L/kg | 206 mL/min/kg | 0.166 | 0.17 | 26 mL/min/kg |  | 0.322 |  | 
6 | CC1(C)CN=C(N2CCN(c3ncnc4sc(CC(F)(F)F)cc34)CC2)S1 |  |  |  |  |  |  |  |  |  | 3 µM | 
7 | NS(=O)(=O)c1ccc(OCCCN2CCC(C(O)(c3ccccn3)C3CCCC3)CC2)cc1 (racemic) | 16.2 mL/min/kg | 0.2 h | 4.3 L/kg | 271 mL/min/kg | 0.342 | 0.291 | 293 mL/min/kg |  |  |  | 
